Reference: ChEMBL document CHEMBL1212846, “Synthesis and in vivo evaluation of [11C]tariquidar, a positron emission tomography radiotracer based on a third-generation P-glycoprotein inhibitor” (Bioorg Med Chem, 2010)
Active and inactive are the calls of the source. No cut-off for these calls is given here.

How the values were obtained:
Brain [1] = experiment: Drug uptake in rat brain after 0.5 to 1.3 mins; assay type: ADME, tissue-based; details: in vivo
How it was run: (§1)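 Naïve rats under isoflurane anaesthesia (1.5–2% maintenance), warmed to about 38 °C, with femoral artery and vein catheters. Baseline dynamic PET, whole-brain TACs expressed as SUV. Arterial blood sampled frequently and gamma-counted.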

[2] = Ratio of drug level from brain to blood in MDR1a/b deficient FVB mouse; assay type: ADME, tissue-based; details: brain and blood
How it was run: (§2)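 Mice (wild-type, Mdr1a/b(−/−), Bcrp1(−/−), Mdr1a/b(−/−)Bcrp1(−/−); n = 3 per type) under isoflurane anaesthesia, warmed to about 38 °C. Whole-brain SUV taken at 25 min. Brain-to-blood ratio = individual brain SUV ÷ mean whole-blood SUV from separate groups, with blood drawn retro-orbitally at 25 min and gamma-counted.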

[3] = Ratio of drug level from brain to blood in BCRP1 deficient FVB mouse; assay type: ADME, tissue-based; details: brain and blood
How it was run: (§3)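 Single 60-min dynamic PET scan, whole brain outlined, SUV read at 25 min. Venous blood drawn retro-orbitally at 25 min in separate groups, gamma-counted and decay-corrected. Brain SUV of each animal divided by mean blood SUV of that group.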

[4] = Ratio of drug level from brain to blood in MDR1a/b and BCRP1 deficient FVB mouse; assay type: ADME, tissue-based; how it was run: as §2
[5] = Ratio of drug level from brain to blood in wild type FVB mouse; assay type: ADME, tissue-based; details: brain and blood; how it was run: as §3
Brain [6] = experiment: Decrease in binding in BCRP1 deficient FVB mouse brain; details: in vitro
Brain [7] = experiment: Decrease in binding in MDR1a/b deficient FVB mouse brain; details: in vitro
Brain [8] = experiment: Decrease in binding in MDR1a/b and BCRP1 deficient FVB mouse brain; details: in vitro
Brain [9] = experiment: Drug uptake in rat brain after 25 mins; assay type: ADME, tissue-based; details: in vivo; how it was run: as §1
Brain [10] = experiment: Drug uptake in rat brain at 15 mg/kg, iv after 60 mins post-radiotracer administration; assay type: ADME, organism-based; design: dose 15 mg/kg, route intravenous; details: in vivo, 1 h
Brain [11] = experiment: Drug uptake in rat brain at 5 mg/kg, iv after 60 mins post-radiotracer administration; assay type: ADME, organism-based; design: dose 5 mg/kg, route intravenous; details: in vivo, 1 h
[12] = target: T1, Broad substrate specificity ATP-binding cassette transporter ABCG2 (Homo sapiens, UniProt Q9UNQ0); experiment: Inhibition of BCRP
T1 sequence (Q9UNQ0 whole entry): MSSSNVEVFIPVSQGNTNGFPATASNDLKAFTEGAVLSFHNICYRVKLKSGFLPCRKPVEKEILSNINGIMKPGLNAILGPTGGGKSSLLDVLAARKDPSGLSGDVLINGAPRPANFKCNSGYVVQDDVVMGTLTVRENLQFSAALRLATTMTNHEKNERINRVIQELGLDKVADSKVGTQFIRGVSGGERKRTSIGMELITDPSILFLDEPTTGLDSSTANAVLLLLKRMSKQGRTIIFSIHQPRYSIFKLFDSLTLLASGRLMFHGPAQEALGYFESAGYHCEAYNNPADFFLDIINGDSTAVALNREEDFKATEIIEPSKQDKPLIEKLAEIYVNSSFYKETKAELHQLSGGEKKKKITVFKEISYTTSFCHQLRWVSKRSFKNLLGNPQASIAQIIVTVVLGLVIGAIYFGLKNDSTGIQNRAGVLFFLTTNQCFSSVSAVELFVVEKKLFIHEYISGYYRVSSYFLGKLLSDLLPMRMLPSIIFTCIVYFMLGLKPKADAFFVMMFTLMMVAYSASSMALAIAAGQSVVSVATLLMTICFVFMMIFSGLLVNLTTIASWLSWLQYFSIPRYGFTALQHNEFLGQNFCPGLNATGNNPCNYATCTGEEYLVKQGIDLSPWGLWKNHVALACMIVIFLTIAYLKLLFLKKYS

[13] = Inhibition of MRP
Brain [14] = experiment: Biodistribution in mouse brain; assay type: ADME, organism-based; details: in vivo; how it was run: as §2

Question: What does the source list for COc1cc2c(cc1OC)CN(CCc1ccc(NC(=O)c3cc(O[11CH3])c(OC)cc3NC(=O)c3cnc4ccccc4c3)cc1)CC2 [[11C]TARIQUIDAR]?
Answer: SUV (Brain [1]): 0.71; Kp [2]: 3.4; Kp [3]: 1.8; Kp [4]: 14.5; Kp [5]: 1; % decrease in binding (Brain [6]): 41%; % decrease in binding (Brain [7]): 49%; % decrease in binding (Brain [8]): 46%

Question: Which results are given for COc1cc2c(cc1OC)CN(CCc1ccc(NC(=O)c3cccc4c(=O)c5cccc(OC)c5[nH]c34)cc1)CC2 [ELACRIDAR]?
Answer: SUV (Brain [9]): 0.19; SUV (Brain [10]): 0.43; SUV (Brain [11]): 0.71

Question: For COc1cc2c(cc1OC)CN(CCc1ccc(NC(=O)c3cc(OC)c(OC)cc3NC(=O)c3cnc4ccccc4c3)cc1)CC2 [TARIQUIDAR], which “inhibition (INH)” value [12] is on record?
Answer: Active

Question: And the inhibition [13]?
Answer: Active

Question: What about the Activity (Brain [14]) of the same molecule?
Answer: 24%
